# Measured values: ChEMBL document CHEMBL1123228, “Enantiomers of 3-(3,4-dihydroxyphenyl)- and 3-(3-hydroxyphenyl)-N-n-propylpiperidine: central pre- and postsynaptic dopaminergic effects and pharmacokinetics” (J Med Chem, 1986)
# Assays:
# [1] = Michaelis-Menten constant was measured against adenylate cyclase stimulation of cAMP formation in striatal homogenates; format: ADME, tissue-based; details: tissue homogenate
# [2] = species: Rattus norvegicus; assay: Maximal cAMP production in rat striatal homogenates.; format: functional
# Outline: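 cAMP formation in rat striatal homogenates was read with an automated adenylate cyclase assay.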
# [3] = system: Rattus norvegicus; assay: Presynaptic activity at the level of DA metabolism was determined at dose 45 umol/kg on striatal level of HVA; format: functional
# Outline: (§1)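 Female Wistar rats given 45 μmol/kg sc; striatal DOPAC and HVA measured by HPLC with electrochemical detection, compared with saline controls by Student's t test.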
# [4] = system: Rattus norvegicus; assay: Motor activity effect in reserpinized rat with tropolone pretreatment at 5 umol/kg, sc expressed as accumulation counts 0-30 min after treatment; format: functional
# Outline: (§2)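 Male Sprague-Dawley rats given reserpine 5 mg/kg ip 18 h before; some also given tropolone 50 mg/kg 30 min before. Compound given sc in the neck, or ip where stated. Locomotion recorded by photocell motility meters, one rat per cage, as accumulated counts over 0–30 min, mean ± SEM.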
# [5] = system: Rattus norvegicus; assay: Level of compound in rat cortex by pretreatment of tropolone (50 mg/kg, ip, 30min) at dose 8 umol/kg; format: functional, organism-based
# Outline: (§3)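 Female Wistar rats (170–200 g), compound sc in saline (1 mL/kg), killed 60 min later, with or without tropolone (50 mg/kg ip) before dosing. Striatum, cerebellum and cortex were extracted in perchloric acid, cleaned on Sephadex G10 and analysed by HPLC-ECD (pH 4.0, 15% methanol, 600 mV). Recovery-corrected, n = 3.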
# [6] = system: Rattus norvegicus; assay: Level of compound in rat cortex at dose 40 umol/kg; format: functional, organism-based; outline: as §3
# [7] = system: Rattus norvegicus; assay: Level of compound in rat cortex at dose 8 umol/kg; format: functional, organism-based; outline: as §3
# [8] = target: D(1A) dopamine receptor (Rattus norvegicus, UniProt P18901); assay: In vitro affinity against Dopamine receptor D1 using [3H]SCH-23390 radioligand in rat striatal homogenate.
# [9] = system: Rattus norvegicus; assay: Motor activity effect in reserpinized rat at 50 umol/kg, sc expressed as accumulation counts 0-30 min after treatment; format: functional; outline: as §2
# [10] = species: Rattus norvegicus; assay: Dopa accumulation was evaluated in corpus striatum of male Sprague-Dawley rat.; format: functional
# Outline: (§4)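 Male Sprague-Dawley rats, 200–300 g; drug in saline given sc after NSD 1015 decarboxylase inhibition; Dopa measured by HPLC with electrochemical detection. Dose-response curves from four to six dose levels per substance and brain area; ED50 estimated as the dose giving half-maximal decrease of Dopa level.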
# [11] = target: D(2) dopamine receptor (Rattus norvegicus, UniProt P61169); assay: In vitro affinity against Dopamine receptor D2 using [3H]DP-5,6-ADTN radioligand in rat striatal homogenate.
# [12] = system: Rattus norvegicus; assay: Level of compound in rat striatum at dose 8 umol/kg; format: functional, organism-based; outline: as §3
# [13] = system: Rattus norvegicus; assay: Level of compound in rat cerebellum by pretreatment of tropolone (50 mg/kg, ip, 30min) at dose 8 umol/kg; format: functional, organism-based; outline: as §3
# [14] = system: Rattus norvegicus; assay: Level of compound in rat striatum at dose 40 umol/kg; format: functional, organism-based; outline: as §3
# [15] = system: Rattus norvegicus; assay: Level of compound in rat cerebellum in the absence of tropolone at dose 40 umol/kg; format: functional, organism-based; outline: as §3
# [16] = system: Rattus norvegicus; assay: Level of compound in rat cerebellum by pretreatment of tropolone (50 mg/kg, ip, 30min) at dose 40 umol/kg; format: functional, organism-based; outline: as §3
# [17] = system: Rattus norvegicus; assay: Level of compound in rat cerebellum at dose 40 umol/kg; format: functional, organism-based; outline: as §3
# [18] = system: Rattus norvegicus; assay: Level of compound in rat striatum by pretreatment of tropolone (50 mg/kg, ip, 30min) at dose 40 umol/kg; format: functional, organism-based; outline: as §3
# [19] = Ratio of Vmax/Km was measured; format: ADME
# Outline: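 Crude COMT from rat liver (KCl homogenate, 105000g supernatant). Incubated at 37 °C in 50 mM phosphate buffer pH 7.4 with 10 mM MgCl2, S-adenosyl-L-methionine ([…] as printed), and substrate at 0.1–0.00125 mM (final concentrations), 15 min. Stopped with perchloric acid; the O-methylated product was measured by HPLC-electrochemical detection. Km and Vmax from Lineweaver-Burk plots of four experiments, each concentration run in triplicate.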
# [20] = system: Rattus norvegicus; assay: Level of compound in rat striatum in the absence of tropolone at dose 40 umol/kg; format: functional, organism-based; outline: as §3
# [21] = system: Rattus norvegicus; assay: Level of compound in rat cerebellum in the absence of tropolone at dose 8 umol/kg; format: functional, organism-based; outline: as §3
# [22] = species: Rattus norvegicus; assay: Dopa accumulation was evaluated in limbic system of male Sprague-Dawley rat.; format: functional; outline: as §4
# [23] = system: Rattus norvegicus; assay: Level of compound in rat cortex in the absence of tropolone at dose 8 umol/kg; format: functional, organism-based; outline: as §3
# [24] = system: catechol-O-methyl transferase; assay: Michaelis-Menten constant was measured for O-methylation (probably meta) by catechol-O-methyl transferase; format: ADME
# Outline: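 Crude rat liver COMT (105000g supernatant) at 37°C for 15 min with 0.1–0.00125 mM substrate, S-adenosyl-L-methionine, 10 mM MgCl2 and 50 mM phosphate pH 7.4 (final). Reaction stopped with perchloric acid; O-methyl product measured by HPLC-ECD. Km from Lineweaver-Burk plots, four experiments, each concentration in triplicate.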
# [25] = system: Rattus norvegicus; assay: Level of compound in rat striatum by pretreatment of tropolone (50 mg/kg, ip, 30min) at dose 8 umol/kg; format: functional, organism-based; outline: as §3
# [26] = system: Rattus norvegicus; assay: Presynaptic activity at the level of DA metabolism was determined at dose 45 umol/kg on striatal level of DOPAC; format: functional; outline: as §1
# [27] = system: Rattus norvegicus; assay: Level of compound in rat cortex by pretreatment of tropolone (50 mg/kg, ip, 30min) at dose 40 umol/kg; format: functional, organism-based; outline: as §3
# [28] = system: Rattus norvegicus; assay: Level of compound in rat cortex in the absence of tropolone at dose 40 umol/kg; format: functional, organism-based; outline: as §3
# [29] = system: Rattus norvegicus; assay: Level of compound in rat cerebellum at dose 8 umol/kg; format: functional, organism-based; outline: as §3
# [30] = system: Rattus norvegicus; assay: Level of compound 5 in rat intraperitoneally; format: functional, organism-based
# Outline: (§5)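 Female Wistar rats (170–200 g) given 45 μmol/kg ip or sc, killed 60 min later. Striatum, cerebellum and cortex were frozen and homogenised in 0.1 M perchloric acid, purified on Sephadex G10 and analysed by HPLC-ECD. O-methyl metabolite was read at 27% methanol and 750 mV. Values pmol/g tissue, n = 3.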
# [31] = system: Rattus norvegicus; assay: Motor activity effect in reserpinized rat with tropolone pretreatment at 10 umol/kg, ip expressed as accumulation counts 0-30 min after treatment; format: functional; outline: as §2
# [32] = system: Rattus norvegicus; assay: Level of compound 5 in rat cortex at dose 45 umol/kg administered subcutaneously; format: functional, organism-based; outline: as §5
# [33] = system: Rattus norvegicus; assay: Level of compound in rat cortex at dose 45 umol/kg administered subcutaneously; format: functional, organism-based; outline: as §5
# [34] = species: Rattus norvegicus; assay: Dopa accumulation was evaluated in limbic system of male Sprague-Dawley rat; format: functional; outline: as §4
# [35] = system: Rattus norvegicus; assay: Level of compound 5 in rat cerebellum at dose 45 umol/kg administered subcutaneously; format: functional, organism-based; outline: as §5
# [36] = system: Rattus norvegicus; assay: Level of compound in rat cerebellum at dose 45 umol/kg administered subcutaneously; format: functional, organism-based; outline: as §5
# [37] = system: Rattus norvegicus; assay: Motor activity effect in reserpinized rat with tropolone pretreatment at 50 umol/kg, ip expressed as accumulation counts 0-30 min after treatment; format: functional; outline: as §2
# [38] = system: Rattus norvegicus; assay: Level of compound 5 in rat cerebellum at dose 45 umol/kg administered intraperitoneally; format: functional, organism-based; outline: as §5
# [39] = species: Rattus norvegicus; assay: Dopa accumulation was evaluated in corpus striatum of male Sprague-Dawley rat; format: functional; outline: as §4
# [40] = system: Rattus norvegicus; assay: Level of compound in rat cerebellum at dose 45 umol/kg administered intraperitoneally; format: functional, organism-based; outline: as §5
# [41] = system: Rattus norvegicus; assay: Level of compound in rat cortex at dose 45 umol/kg administered intraperitoneally; format: functional, organism-based; outline: as §5
# [42] = system: Rattus norvegicus; assay: Motor activity effect in reserpinized rat at 213 umol/kg, sc expressed as accumulation counts 0-30 min after treatment; format: functional
# [43] = system: Rattus norvegicus; assay: Level of compound in rat intraperitoneally; format: functional, organism-based
# [44] = system: Rattus norvegicus; assay: Level of compound in rat striatum at dose 45 umol/kg administered subcutaneously; format: functional, organism-based; outline: as §5
# [45] = system: Rattus norvegicus; assay: Level of compound 5 in rat cortex at dose 45 umol/kg administered intraperitoneally; format: functional, organism-based; outline: as §5
# [46] = system: Rattus norvegicus; assay: Level of compound 5 in rat striatum at dose 45 umol/kg administered subcutaneously; format: functional, organism-based; outline: as §5
# [47] = system: Rattus norvegicus; assay: Motor activity effect in reserpinized rat at 13 umol/kg, sc expressed as accumulation counts 0-30 min after treatment; format: functional
# [48] = system: Rattus norvegicus; assay: Level of compound in rat striatum at dose 45 umol/kg administered subcutaneously.; format: functional, organism-based; outline: as §5
# D(1A) dopamine receptor, sequence (P18901 whole entry): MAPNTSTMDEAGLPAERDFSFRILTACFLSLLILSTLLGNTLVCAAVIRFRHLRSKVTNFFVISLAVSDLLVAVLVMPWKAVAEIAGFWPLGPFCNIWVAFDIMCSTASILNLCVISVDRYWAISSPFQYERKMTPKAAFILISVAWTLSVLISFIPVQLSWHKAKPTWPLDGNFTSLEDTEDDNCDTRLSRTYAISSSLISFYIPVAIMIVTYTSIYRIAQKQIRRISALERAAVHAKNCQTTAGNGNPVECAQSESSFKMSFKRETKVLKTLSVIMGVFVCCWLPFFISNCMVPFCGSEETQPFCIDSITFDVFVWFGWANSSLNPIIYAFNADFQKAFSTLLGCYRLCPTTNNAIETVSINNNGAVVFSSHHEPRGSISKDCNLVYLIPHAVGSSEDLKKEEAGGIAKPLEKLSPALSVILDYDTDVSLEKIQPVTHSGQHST
# D(2) dopamine receptor, sequence (P61169 whole entry): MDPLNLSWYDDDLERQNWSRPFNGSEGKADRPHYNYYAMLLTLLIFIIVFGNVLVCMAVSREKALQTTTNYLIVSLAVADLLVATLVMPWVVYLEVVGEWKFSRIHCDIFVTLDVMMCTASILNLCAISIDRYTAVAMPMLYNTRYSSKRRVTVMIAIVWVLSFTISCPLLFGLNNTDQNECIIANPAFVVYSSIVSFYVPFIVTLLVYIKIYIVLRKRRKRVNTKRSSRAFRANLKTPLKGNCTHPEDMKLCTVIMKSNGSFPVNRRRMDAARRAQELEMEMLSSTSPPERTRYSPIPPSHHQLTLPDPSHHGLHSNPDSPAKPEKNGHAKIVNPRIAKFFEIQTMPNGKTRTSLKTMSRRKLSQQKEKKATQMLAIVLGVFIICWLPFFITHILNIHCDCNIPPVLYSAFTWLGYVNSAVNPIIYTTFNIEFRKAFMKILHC
smiles,measurement,setting,value
NCCc1ccc(O)c(O)c1 [DOPAMINE],Km,[1],7.8 µM
CCCN1CCC[C@@H](c2ccc(O)c(O)c2)C1,Production (pM (mg of protein)-1),[2],138
same,Control,[3],65%
same,Motor activity,[4],69
same,Level,[5],3250 pmol/g
same,Level,[6],17000 pmol/g
same,Level,[7],3410 pmol/g
same,Ki,[8],13.5 µM
same,Motor activity,[9],78
same,ED50,[10],8.2 µmol/kg
same,Ki,[11],12 nM
same,Level,[12],2330 pmol/g
same,Level,[13],2290 pmol/g
same,Level,[14],10300 pmol/g
same,Level,[15],63 pmol/g
same,Level,[16],9330 pmol/g
same,Level,[17],9160 pmol/g
same,Level,[18],9720 pmol/g
same,Ratio,[19],485
same,Km,[1],21 µM
same,Level,[20],61 pmol/g
same,Level,[21],10 pmol/g
same,ED50,[22],8.5 µmol/kg
same,Level,[23],16 pmol/g
same,Km,[24],77 µM
same,Level,[25],2540 pmol/g
same,Control,[26],83%
same,Level,[27],13200 pmol/g
same,Level,[28],167 pmol/g
same,Level,[29],2020 pmol/g
CCCN1CCC[C@@H](c2cccc(O)c2)C1 [PRECLAMOL],Control,[3],123%
same,Level,[30],174 pmol/g
same,Motor activity,[31],23
same,Level,[32],243 pmol/g
same,Level,[33],21100 pmol/g
same,ED50,[34],0.8 µmol/kg
same,Level,[35],174 pmol/g
same,Level,[36],16100 pmol/g
same,Motor activity,[37],77
same,Level,[38],104 pmol/g
same,ED50,[39],1.7 µmol/kg
same,Level,[40],3430 pmol/g
same,Level,[41],5790 pmol/g
same,Motor activity,[42],12
same,Level,[43],5380 pmol/g
same,Control,[26],118%
same,Level,[44],20300 pmol/g
same,Level,[45],280 pmol/g
same,Level,[46],89 pmol/g
CCCN1CCC[C@H](c2cccc(O)c2)C1,Control,[3],32%
same,Level,[30],151 pmol/g
same,Level,[32],211 pmol/g
same,Level,[33],18300 pmol/g
same,ED50,[34],1 µmol/kg
same,Level,[35],114 pmol/g
same,Motor activity,[47],78
same,Level,[36],15200 pmol/g
same,Level,[38],98 pmol/g
same,ED50,[39],1.3 µmol/kg
same,Level,[40],4910 pmol/g
same,Level,[41],7410 pmol/g
same,Level,[48],17600 pmol/g
same,Level,[43],7040 pmol/g
same,Control,[26],50%
same,Level,[45],243 pmol/g
same,Level,[46],93 pmol/g
CCCN1CCC[C@H](c2ccc(O)c(O)c2)C1,Production (pM (mg of protein)-1),[2],46
same,Control,[3],49%
same,Motor activity,[4],20
same,Level,[5],2050 pmol/g
same,Level,[6],9540 pmol/g
same,Level,[7],2750 pmol/g
same,Ki,[8],57.8 µM
same,Motor activity,[9],24
same,Ki,[11],11 nM
same,Level,[12],1620 pmol/g
same,Level,[13],1910 pmol/g
same,Level,[14],6000 pmol/g
same,Level,[15],150 pmol/g
same,ED50,[34],6.2 µmol/kg
same,Level,[16],7200 pmol/g
same,Level,[17],4340 pmol/g
same,Level,[18],5850 pmol/g
same,Ratio,[19],346
same,Km,[1],65 µM
same,Level,[20],112 pmol/g
same,Level,[21],22 pmol/g
same,Level,[23],18 pmol/g
same,ED50,[39],7 µmol/kg
same,Km,[24],121 µM
same,Level,[25],1380 pmol/g
same,Control,[26],65%
same,Level,[27],8470 pmol/g
same,Level,[28],227 pmol/g
same,Level,[29],1550 pmol/g
